CSN deneddyl inh – inhibitors of human CSN-mediated cullin deneddylation. 360,000 tested, 0.38% active. Q92905. AID 651999. Purified CSN, SCF-Nedd8-OG deneddylation, fluorescence polarization. inhibition, % at 12.5 µM;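 active = pattern-corrected inhibition above about 35%, with an unprinted fluorescence ratio check between 0.5 and 1.5, limit read from the data, passing the limit was not always enough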
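test system = HEK293T-derived human Csn5 enzyme | amount = 0.24 nM Csn5 enzyme, final concentration | medium = Tris/NaCl/DTT buffer, pH 7.5 | schedule = 90 min reaction at room temperature | signal = FP | evaluation = inhibition of Csn5 cleavage, % | compound dosing = single dose of 12.5 µM compound with 0.25% DMSO | probe or stimulus = 10 nM SCFSkp2-Nedd8OG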
HNF4A DNA FP – change in binding of human HNF4 alpha to DNA. activity change, % at 10 µM. HNF4a-FITC DNA binding, fluorescence polarization, 1 h. 360,000 tested, 0.3% active. P41235. AID 1224865; in the data active = activity change above about 30%, passing the limit was not always enough
Target sequence (P41235 whole entry, looked up): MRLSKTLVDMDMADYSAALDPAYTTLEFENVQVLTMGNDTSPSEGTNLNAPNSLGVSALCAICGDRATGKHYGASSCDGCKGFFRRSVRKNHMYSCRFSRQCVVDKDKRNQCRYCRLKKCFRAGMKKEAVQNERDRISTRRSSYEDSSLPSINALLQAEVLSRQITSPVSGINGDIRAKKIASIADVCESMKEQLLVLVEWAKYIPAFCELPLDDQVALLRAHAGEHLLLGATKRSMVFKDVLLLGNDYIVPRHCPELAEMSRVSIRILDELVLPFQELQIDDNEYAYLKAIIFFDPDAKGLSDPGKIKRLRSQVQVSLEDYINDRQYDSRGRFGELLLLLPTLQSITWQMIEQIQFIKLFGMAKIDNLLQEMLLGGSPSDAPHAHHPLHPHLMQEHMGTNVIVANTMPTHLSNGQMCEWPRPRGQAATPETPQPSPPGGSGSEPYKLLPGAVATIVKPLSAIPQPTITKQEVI
Myeloid diff MLP – compounds promoting myeloid differentiation. ER-HoxA9 myeloid progenitors, lysozyme-GFP differentiation, flow cytometry. calls only at 10 µM. 360,000 tested, 1% active. AID 624256;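 active = normalized GFP-positive differentiation at or above the plate's own cutoff, the solvent-only control mean plus 3 SD; inconclusive = no clear call, values can overlap the other calls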;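 also: cells exposed to compound for four days before flow analysis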
Rpn11 block – blocks the human proteasome subunit Rpn11; O00487; human 26S proteasome, Ub4-pepOG fluorescence polarization; 20S core pre-blocked with epoxomicin; inhibition, % at 20 µM; 360,000 tested, 0.59% active;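 active = inhibition at 20 µM, scaled to each plate's controls, above about 33%, limit read from the data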
TPT1 inhibitor – blocks Candida albicans tRNA 2'-phosphotransferase; AID 1962; recombinant caTPT1, FP RNA substrate dephosphorylation; 300,000 tested, 0.81% active; inhibition, % at 5 µM;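 active = inhibition above the mean of all tested compounds plus 3 SD, set per screening campaign, cut at about 24% in these data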
caTPT1 confirm – TPT1 (C. albicans) inhibition, confirmation | shares compounds with TPT1 inhibitor | inhibition, % at 5 µM | 2,400 tested, 74% active | recombinant caTPT1, fluorescence polarization, RNase T1 coupled;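 active = inhibition above the primary screen limit, the mean inhibition of all tested compounds plus 3 SD, cut at about 25% in these data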
RNase T1 inh – counter-screen for TPT1 inhibitors: inhibitors of Aspergillus oryzae RNase T1; shares compounds with TPT1 inhibitor; RNase T1 cleavage, fluorescence polarization, 1536-well; inhibition, % at 5 µM; 2,400 tested, 83% active;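 active = inhibition above the solvent-only control well mean plus 3 SD, limit set per screening run, cut at about 23% in these data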;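 also: inhibitors block cleavage so intact labeled substrate keeps polarization high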
Target sequence (P00651 whole entry, looked up): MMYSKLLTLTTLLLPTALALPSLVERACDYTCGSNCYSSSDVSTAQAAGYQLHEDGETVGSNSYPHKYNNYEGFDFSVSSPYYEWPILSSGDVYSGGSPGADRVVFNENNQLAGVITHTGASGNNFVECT
Numbers stand for hits; – = inactive; ? = inconclusive; · = no result shown; + = active, no number. Only some compounds are listed: those with a hit (about 2.3% of all), similar ones and a draw of the others.

SMILES	CSN deneddyl inh	HNF4A DNA FP	Myeloid diff MLP	Rpn11 block	TPT1 inhibitor	caTPT1 confirm	RNase T1 inh
NC1=NC(=O)/C(=C/c2cc(Br)c(O)c(Br)c2)S1	–	–	–	–	37	49	62
CC(=O)NC(=S)c1c(N)n(Cc2ccccc2)c(=O)n(C)c1=O	·	·	·	·	38	32	43
O=C(Nc1ccc(Cl)cc1)C1Cc2c(-c3ccccc3)ccnc2O1 (stereo unspecified)	–	–	–	–	·	·	·
C#CCNC(=O)C[C@@H]1C[C@@]2(C(=O)OCC)CCCC=C2N(CCC2=CCCCC2)C1=O	–	–	–	·	·	·	·
COc1ccc(NC(=O)C[C@H]2C(=O)N(c3ccc(OC)cc3)C[C@@H]2C)cc1	–	–	–	–	·	·	·
FC(F)(F)c1nnc2ccc(-n3ccnc3)nn12	–	–	–	–	–	·	·
O=C(Nc1ccccc1C(F)(F)F)c1ccc2nccnc2c1	–	–	–	–	39	–	–
Cc1cc(O)c(C(=O)/C=C/c2ccc(Cl)cc2)c(=O)o1	–	–	–	·	36	–	–
O=C(COC(=O)CNC(=O)c1ccc(Br)o1)Nc1ccccc1OC(F)F	–	–	–	–	–	·	·
CCN1C(=O)[C@@H]2Cc3c([nH]c4ccccc34)C(c3ccc(OC)cc3)N2C1=S (stereo partly specified)	–	43.5	+	·	64.8	48.5	59.7
COc1cc(/C=C(\C#N)c2nc3ccccc3o2)ccc1O	–	–	+	·	163.5	169.9	156.3
Cc1cccc(C)c1Nc1c(-c2ccc(N3CCOCC3)cc2)nc2ncccn12	–	–	–	–	29.5	34.0	40.7
COc1cccc(C2CCCN2Cc2nc(-c3sccc3C)oc2C)c1 (stereo unspecified)	–	–	–	–	–	·	·
COC(=O)c1ccnc(/C=N/O)c1	–	–	–	–	50	–	–
Nc1c(C(=O)c2ccc(Cl)cc2)sc2nsc(SCCN3CCOCC3)c12	37.6	–	+	·	41.2	57.0	69.0
CCN1C(=O)C(O)(C2COC(C)(C)CC2=O)c2ccccc21 (stereo unspecified)	–	–	–	–	–	·	·
N#Cc1c(C(F)(F)F)cc(-c2ccccc2)nc1SCc1nc(N)nc(N2CCOCC2)n1	60.5	–	+	–	46.5	55.6	59.8
C=CCN1C(=O)c2ccc(C(=O)N3CCN(S(=O)(=O)c4cccc(Cl)c4)CC3)cc2C1=O	–	–	–	–	–	·	·
COc1cccc(/C=C/C(=O)c2c(O)cc(C)oc2=O)c1O	–	–	–	–	33	–	–
COC(=O)c1ccc2nc(-c3ccc(Cl)cc3)c(Cc3ccc(OC)cc3C)n2c1	–	–	–	·	·	·	·
Cc1n[nH]c(=S)n1/N=C/c1cccc(OCc2ccccc2)c1	–	–	–	–	–	·	·
O=C(NC1CCCC1)C(c1ccc(F)cc1)N(C(=O)c1csnn1)C1CC1 (stereo unspecified)	–	–	–	–	–	·	·
O=C1S/C(=C\c2ccc(N3CCOCC3)o2)C(=O)N1Cc1ccc(F)cc1	–	–	–	·	141.6	168.3	164.7
CC[n+]1c(/C=C/C=C/N(C(C)=O)c2ccccc2)sc2cc(OC)ccc21	·	·	·	·	56.1	75.9	81.0
N#Cc1c(-c2ccco2)cc(-c2ccccn2)nc1N	–	–	–	–	28	–	–
SMILES	CSN deneddyl inh	HNF4A DNA FP	Myeloid diff MLP	Rpn11 block	TPT1 inhibitor	caTPT1 confirm	RNase T1 inh
COc1ccc(CCC(=O)Nc2cccc(S(=O)(=O)N3CCCCCC3)c2)cc1OC	–	–	–	–	·	·	·
CCN(CC)CCCOc1ccc(Cl)c(Cl)c1	–	–	–	–	134	–	–
Cn1c(C(=O)NCCN2CCc3ccccc3C2)cc2c(=O)n(C)c3ccccc3c21	–	–	–	–	–	·	·
CC(=O)NC(c1cccc(F)c1)c1nc(/C=C/c2ccccc2)cs1 (stereo unspecified)	–	–	–	–	·	·	·
CCCCc1ccc(CC2S/C(=C(\C#N)C(=O)N3CCOCC3)N(c3ccccc3)C2=O)cc1 (stereo unspecified)	–	–	–	–	35	62	74
Clc1ccc(C2=NCCN2)cc1	–	–	–	–	–	·	·
Cc1cc2c(c(=O)o1)C1(C(=O)N(CC(=O)O)c3ccccc31)C(C#N)=C(N)O2 (stereo unspecified)	–	–	–	–	37.2	41.8	48.8
O=C(COC(=O)CNC(=O)c1ccccc1F)Nc1ccc2c(c1)OCCO2	–	–	–	–	55	–	–
O=c1cc(O)c2sc3nc(-c4cccnc4)cc(C(F)(F)F)c3c2[nH]1	–	–	–	–	31.7	27.6	39.5
CCN(CC)c1ccc(/C=C(/C#N)c2nc3ccccc3[nH]2)c(OC(C)C)c1	–	–	·	·	163.4	163.1	149.0
O=C1CN(C(=O)c2cc([N+](=O)[O-])ccc2Cl)C(c2ccc(F)cc2)c2cc(F)ccc2N1 (stereo unspecified)	–	–	–	–	–	·	·
Nc1c(C(=O)c2ccccc2)sc2nsc(SCCN3CCCC3)c12	–	37.9	+	·	48.2	47.1	56.5
COc1ccc(/C=C/C(=O)c2c(O)cc(C)oc2=O)c(OC)c1	–	–	–	45	134	54	75
C=CCN1C(=O)N/C(=C/c2ccc(N3CCOCC3)o2)C1=O	·	·	·	·	28.9	104.6	112.5
O=c1[nH]c(CSc2nc3ccccc3[nH]2)nc2c1cnn2-c1ccccc1	–	–	–	–	–	·	·
COC(=O)c1sc(N2C(=O)C(=O)/C(=C(/O)c3ccc(C)cc3)C2c2ccco2)nc1C (stereo unspecified)	·	·	·	·	–	·	·
CC(=O)Nc1ccc(SCCN2CC[C@@H](C)CCC2=O)cc1	–	–	–	–	·	·	·
CCN(CC)c1ccc(N=Nc2ncn[nH]2)cc1	–	–	–	–	24.6	24.3	35.4
C#CCCc1cscc1/C=[N+](\[O-])c1ccc(C(=O)OCC)cc1	–	–	–	–	·	·	·
CC1=C(C(=O)N2CCCCCC2)CC(CC(=O)NCCCN(C)C)C(=O)N1Cc1ccc(F)cc1 (stereo unspecified)	–	–	–	·	·	·	·
CCn1c(=N)n(CC(O)c2ccco2)c2ccccc21 (stereo unspecified)	–	–	–	–	–	·	·
O=C(Cc1ccc(F)cc1)Nc1nnc(-c2ccc(F)cc2)o1	–	–	–	–	–	·	·
CCc1c(C)nc2cc(-c3ccc(Cl)cc3)[nH]n2c1=O	–	–	–	–	–	·	·
CCCCC(=O)Nc1ccc(C(=O)Nc2ccc(OC)cc2[N+](=O)[O-])cc1	–	–	–	·	27.4	53.5	62.8
CN1CCc2c(sc(/N=C/c3cc(Cl)ccc3O)c2C#N)C1	–	–	–	–	27.1	27.5	38.1
CCOC(=O)c1c(/N=C/c2ccc(OC)cc2O)sc2c1CCN(C)C2	–	–	–	–	–	·	·
O=C(Nc1ncccc1O)c1ccc(NS(=O)(=O)c2ccc3[nH]c(=O)[nH]c3c2)cc1	–	–	–	–	·	·	·

High-throughput results from PubChem BioAssay.
